Results taken from ChEMBL document CHEMBL1156845, “Spirocyclic ureas: orally bioavailable 11 beta-HSD1 inhibitors identified by computer-aided drug design” (Bioorg Med Chem Lett, 2010).

What was measured:
[1] = target: T1, 11-beta-hydroxysteroid dehydrogenase 1 (Homo sapiens, UniProt P28845); assay: Inhibition of human recombinant 11beta-HSD1 expressed in CHO cells assessed as conversion of [3H]cortisone to [3H]cortisol by SPA; assay type: cell-based
[2] = target: T1, 11-beta-hydroxysteroid dehydrogenase 1; assay: Inhibition of 11beta-HSD1 in human adipocytes assessed as conversion of [3H]cortisone to [3H]cortisol after 2 hrs by SPA; assay type: cell-based
[3] = target: T2, 11-beta-hydroxysteroid dehydrogenase type 2 (Homo sapiens, UniProt P80365); assay: Inhibition of 11beta-HSD2
T2 sequence (P80365 whole entry): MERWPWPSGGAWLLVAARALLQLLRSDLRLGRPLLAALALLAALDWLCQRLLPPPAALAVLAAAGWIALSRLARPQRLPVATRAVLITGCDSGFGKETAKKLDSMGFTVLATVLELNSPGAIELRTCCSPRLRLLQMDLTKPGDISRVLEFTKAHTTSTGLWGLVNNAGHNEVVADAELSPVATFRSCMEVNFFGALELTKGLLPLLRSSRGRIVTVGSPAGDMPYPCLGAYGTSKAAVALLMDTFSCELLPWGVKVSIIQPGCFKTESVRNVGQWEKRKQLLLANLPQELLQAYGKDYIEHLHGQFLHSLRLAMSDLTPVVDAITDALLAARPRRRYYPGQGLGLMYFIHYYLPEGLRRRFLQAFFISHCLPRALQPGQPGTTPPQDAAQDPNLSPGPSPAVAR

[4] = Drug level in mouse liver at 30 mg/kg, po after 4 hrs by LC-MS/MS analysis; assay type: ADME, organism-based; parameters: dose 30 mg/kg, route oral; conditions: read-out: Drug uptake
Method in brief: (§1)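 Mice (n = 3) were dosed PO at 30 mg/kg as a suspension in 0.5% methocellulose in PBS. Plasma, liver and adipose were harvested at 4 h and snap frozen. Thawed tissue was homogenized in 0.05 M BES, pH 7, and extracted into acetonitrile. Levels were measured by LC–MS/MS against standard curves made separately in each tissue matrix.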

[5] = Drug level in mouse adipose at 30 mg/kg, po after 4 hrs by LC-MS/MS analysis; assay type: ADME, organism-based; parameters: dose 30 mg/kg, route oral; conditions: adipose tissue, read-out: Drug uptake; method in brief: as §1
[6] = Drug level in mouse plasma at 30 mg/kg, po after 4 hrs by LC-MS/MS analysis; assay type: ADME, organism-based; parameters: dose 30 mg/kg, route oral; method in brief: as §1
Cynomolgus monkey = assay: Inhibition of 11beta-HSD1 in cynomolgus monkey assessed as reduction of plasma cortisol concentration at 10 mg/kg, po administered 2 hrs before cortisone 21-acetate challenge measured every 30 mins for 6 hrs; assay type: functional, Macaca fascicularis; parameters: scale not given: the % may be the effect or the level left
Method in brief: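 Cynomolgus monkeys (n = 5, crossover, 7-day washout) were given dexamethasone at t = −8 h to suppress endogenous cortisol. Vehicle or compound (10 mg/kg PO) followed at t = 0, then cortisone 21-acetate challenge (25 mg PO) at t = 2 h. Blood was sampled every 30 min for 6 h to measure plasma cortisol.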

[7] = Clearance in mouse at 1.9 mg/kg, iv; assay type: ADME, organism-based; parameters: dose 1.9 mg/kg, route intravenous; conditions: in vivo
Method in brief: (§2)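 PK after oral and IV dosing, with compounds given as sodium salts. Rat and mouse received 9.68 mg/kg PO and 1.9 mg/kg IV; cynomolgus monkey received 2 mg/kg PO and 1 mg/kg IV. AUC(inf) and t1/2 are the oral parameters, clearance is from the IV arm, and %F is oral bioavailability.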

[8] = Oral bioavailability in mouse at 9.68 mg/kg; assay type: ADME, organism-based; conditions: in vivo; method in brief: as §2
[9] = AUC (infinity) in rat at 9.68 mg/kg, po and 1.9 mg/kg, iv; assay type: ADME, organism-based; conditions: plasma; method in brief: as §2
[10] = Half life in rat at 9.68 mg/kg, po and 1.9 mg/kg, iv; assay type: ADME, organism-based; conditions: in vivo; method in brief: as §2
[11] = Clearance in rat at 1.9 mg/kg, iv; assay type: ADME, organism-based; parameters: dose 1.9 mg/kg, route intravenous; conditions: in vivo; method in brief: as §2
[12] = Oral bioavailability in rat at 9.68 mg/kg; assay type: ADME, organism-based; conditions: in vivo; method in brief: as §2
[13] = AUC (infinity) in mouse at 9.68 mg/kg, po and 1.9 mg/kg, iv; assay type: ADME, organism-based; conditions: plasma; method in brief: as §2
[14] = Half life in mouse at 9.68 mg/kg, po and 1.9 mg/kg, iv; assay type: ADME, organism-based; conditions: in vivo; method in brief: as §2
[15] = AUC (infinity) in cynomolgus monkey at 2 mg/kg, po and 1 mg/kg, iv; assay type: ADME, organism-based, Macaca fascicularis; conditions: plasma; method in brief: as §2
[16] = Half life in cynomolgus monkey at 2 mg/kg, po and 1 mg/kg, iv; assay type: ADME, organism-based, Macaca fascicularis; conditions: in vivo; method in brief: as §2
[17] = Clearance in cynomolgus monkey at 1 mg/kg, iv; assay type: ADME, organism-based, Macaca fascicularis; parameters: dose 1 mg/kg, route intravenous; conditions: in vivo; method in brief: as §2
[18] = Oral bioavailability in cynomolgus monkey at 2 mg/kg; assay type: ADME, organism-based, Macaca fascicularis; conditions: in vivo; method in brief: as §2
Cytochrome P450 3A4 = Cytochrome P450 3A4 (Homo sapiens, UniProt P08684); assay: Inhibition of CYP3A4; assay type: ADME
Cytochrome P450 2C9 = Cytochrome P450 2C9 (Homo sapiens, UniProt P11712); assay: Inhibition of CYP2C9; assay type: ADME
Cytochrome P450 2D6 = Cytochrome P450 2D6 (Homo sapiens, UniProt P10635); assay: Inhibition of CYP2D6; assay type: ADME
[19] = Half life in human liver microsomes; assay type: ADME, Microsome

T1 sequence (P28845 whole entry): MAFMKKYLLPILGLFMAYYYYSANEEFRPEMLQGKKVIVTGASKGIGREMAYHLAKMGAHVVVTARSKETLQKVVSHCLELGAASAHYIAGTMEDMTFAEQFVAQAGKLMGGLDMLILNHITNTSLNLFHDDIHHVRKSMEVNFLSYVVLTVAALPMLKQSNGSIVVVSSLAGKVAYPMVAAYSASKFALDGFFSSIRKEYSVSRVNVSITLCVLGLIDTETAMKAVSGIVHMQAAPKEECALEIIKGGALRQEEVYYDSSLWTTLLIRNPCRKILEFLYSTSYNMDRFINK
Sequence of Cytochrome P450 2C9 (P11712 whole entry): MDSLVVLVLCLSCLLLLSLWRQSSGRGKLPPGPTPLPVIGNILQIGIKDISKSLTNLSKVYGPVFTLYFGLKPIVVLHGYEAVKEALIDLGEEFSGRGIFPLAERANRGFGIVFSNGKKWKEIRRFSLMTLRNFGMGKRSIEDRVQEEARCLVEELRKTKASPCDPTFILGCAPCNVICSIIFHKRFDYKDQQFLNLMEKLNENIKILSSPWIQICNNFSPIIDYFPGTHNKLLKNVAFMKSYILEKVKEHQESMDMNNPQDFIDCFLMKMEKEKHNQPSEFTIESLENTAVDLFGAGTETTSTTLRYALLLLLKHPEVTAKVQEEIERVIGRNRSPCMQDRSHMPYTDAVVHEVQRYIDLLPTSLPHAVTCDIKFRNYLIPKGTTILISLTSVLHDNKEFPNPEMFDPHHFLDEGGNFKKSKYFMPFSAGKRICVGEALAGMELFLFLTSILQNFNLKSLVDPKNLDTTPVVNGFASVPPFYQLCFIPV
Sequence of Cytochrome P450 2D6 (P10635 whole entry): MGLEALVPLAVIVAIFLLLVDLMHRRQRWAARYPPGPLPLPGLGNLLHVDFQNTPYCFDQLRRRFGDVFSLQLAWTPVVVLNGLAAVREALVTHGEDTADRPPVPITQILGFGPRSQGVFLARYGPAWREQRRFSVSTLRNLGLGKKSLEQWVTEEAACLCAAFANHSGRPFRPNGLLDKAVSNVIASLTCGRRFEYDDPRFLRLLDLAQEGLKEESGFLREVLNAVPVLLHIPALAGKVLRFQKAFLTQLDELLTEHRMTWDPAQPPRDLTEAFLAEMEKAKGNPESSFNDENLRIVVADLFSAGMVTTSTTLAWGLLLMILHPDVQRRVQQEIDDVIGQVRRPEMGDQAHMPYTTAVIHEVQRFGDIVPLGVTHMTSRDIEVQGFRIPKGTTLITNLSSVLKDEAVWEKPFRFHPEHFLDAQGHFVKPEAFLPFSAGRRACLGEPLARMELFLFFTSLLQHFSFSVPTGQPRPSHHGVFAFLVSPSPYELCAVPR
Sequence of Cytochrome P450 3A4 (P08684 whole entry): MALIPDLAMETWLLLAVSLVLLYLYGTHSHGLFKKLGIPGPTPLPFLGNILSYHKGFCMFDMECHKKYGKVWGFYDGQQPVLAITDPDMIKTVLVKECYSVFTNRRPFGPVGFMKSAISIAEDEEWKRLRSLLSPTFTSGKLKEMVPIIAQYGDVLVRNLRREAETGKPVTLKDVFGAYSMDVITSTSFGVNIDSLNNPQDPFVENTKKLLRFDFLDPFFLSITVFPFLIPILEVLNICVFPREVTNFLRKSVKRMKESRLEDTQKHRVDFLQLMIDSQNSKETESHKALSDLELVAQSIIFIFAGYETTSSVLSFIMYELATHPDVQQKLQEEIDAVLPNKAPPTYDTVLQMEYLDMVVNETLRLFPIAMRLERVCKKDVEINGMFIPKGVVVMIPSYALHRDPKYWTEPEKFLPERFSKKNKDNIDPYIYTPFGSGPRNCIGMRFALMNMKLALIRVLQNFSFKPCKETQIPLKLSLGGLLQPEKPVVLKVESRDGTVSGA

Compound | IC50 [1] [nM] | IC50 [2] [nM] | IC50 [3] [nM] | also measured
Cc1cccc2c1C1(CCN(C(=O)NC3C4CC5CC(C4)CC3C5)CC1)CC2CC(=O)O (stereo not drawn) | 7.6 | 18.3 | > 10000 | 
O=C(O)C[C@H]1CC2(CCN(C(=O)NC3C4CC5CC(C4)CC3C5)CC2)c2c(Br)cccc21 (stereo partly drawn) | 1.1 | 2.5 | > 10000 | concentration at 4 h [4]: 7070 ng/mL; concentration at 4 h [5]: 127 ng/mL; concentration at 4 h [6]: 393 ng/mL; Activity (Cynomolgus monkey): 80%
O=C(O)C[C@@H]1CC2(CCN(C(=O)NC3C4CC5CC(C4)CC3C5)CC2)c2c(Br)cccc21 (single isomer, unassigned) | 2 | 7.5 | > 10000 | 
NC(=O)CC1CC2(CCN(C(=O)NC3C4CC5CC(C4)CC3C5)CC2)c2c(Br)cccc21 (stereo not drawn) | 0.5 | 0.9 |  | 
CS(=O)(=O)NC(=O)CC1CC2(CCN(C(=O)NC3C4CC5CC(C4)CC3C5)CC2)c2c(Br)cccc21 (stereo not drawn) | 2 | 22.3 | > 10000 | 
O=C(NC1C2CC3CC(C2)CC1C3)N1CCC2(CC1)CC(CCO)c1cccc(Br)c12 (stereo not drawn) | 1.7 | 18 | 9000 | 
O=C(NC1C2CC3CC(C2)CC1C3)N1CCC2(CCc3ccccc32)CC1 (stereo not drawn) | 0.8 | 2.7 |  | 
O=C(O)CC1CC2(CCN(C(=O)NC3C4CC5CC(C4)CC3C5)CC2)c2c(Br)cccc21 (stereo not drawn) | 1.6 | 5.3 | > 10000 | clearance [7]: 28.1 mL/min/kg; bioavailability [8]: 29%; AUC(0-inf) [9]: 5400 ng·h/mL; half-life [10]: 3.46 h; clearance [11]: 26.6 mL/min/kg; bioavailability [12]: 90%; AUC(0-inf) [13]: 1720 ng·h/mL; half-life [14]: 6.17 h; AUC(0-inf) [15]: 743 ng·h/mL; half-life [16]: 6.03 h; clearance [17]: 13.8 mL/min/kg; bioavailability [18]: 31%; concentration at 4 h [4]: 5130 ng/mL; concentration at 4 h [5]: 77 ng/mL; concentration at 4 h [6]: 442 ng/mL; IC50 (Cytochrome P450 3A4): > 15000 nM; IC50 (Cytochrome P450 2C9): > 15000 nM; IC50 (Cytochrome P450 2D6): > 15000 nM; half-life [19]: > 1 h
O=C(O)CC1CC2(CCN(C(=O)NC3C4CC5CC(C4)CC3C5)CC2)c2c(Cl)cccc21 (stereo not drawn) | 2.2 | 10.7 | > 10000 | 
O=C(O)CC1CC2(CCN(C(=O)NC3C4CC5CC(C4)CC3C5)CC2)c2ccccc21 (stereo not drawn) |  |  |  | AUC(0-inf) [9]: 3530 ng·h/mL; half-life [10]: 2.87 h; clearance [11]: 47.1 mL/min/kg; bioavailability [12]: 94%

Further lines, with some results ahead:

IC50 [1] [nM] | IC50 [2] [nM] | IC50 [3] [nM] | Compound | also measured
3.4 | 30.2 | > 10000 | O=C(O)CC1CC2(CCN(C(=O)NC3C4CC5CC(C4)CC3C5)CC2)c2cc(Cl)ccc21 (stereo not drawn) | 
8.9 | 22.5 | > 10000 | Cc1ccc2c(c1)C1(CCN(C(=O)NC3C4CC5CC(C4)CC3C5)CC1)CC2CC(=O)O (stereo not drawn) | 
3.4 | 23.2 | > 10000 | O=C(O)CC1CC2(CCN(C(=O)NC3C4CC5CC(C4)CC3C5)CC2)c2ccc(Cl)cc21 (stereo not drawn) | 
68.6 | > 200 |  | O=C(O)C1CC2(CCN(C(=O)NC3C4CC5CC(C4)CC3C5)CC2)c2ccccc21 (stereo not drawn) | 
